Measured values of several laboratories.
Each line is one published result; the experiments were not run side by side.
Observed: enzyme activity
Action: inhibitor
EGFR L858R/T790M: Epidermal growth factor receptor (EGFR, Homo sapiens, UniProt P00533, L858R/T790M)
EGFR: Epidermal growth factor receptor (EGFR, Homo sapiens, UniProt P00533)
EGFR L858R: Epidermal growth factor receptor (EGFR, Homo sapiens, UniProt P00533, L858R)

C=CC(=O)Nc1cc(Nc2nc(N3CCc4sccc4C3)c3cccnc3n2)c(OC)cc1N1CCN(C(C)=O)CC1
inhibition (EGFR L858R/T790M; ELISA; 0.1 µM): 19.4%

COc1cc2ncnc(Nc3ccc(Oc4ccccc4)c(C)c3C)c2cc1OC
inhibition (Epidermal growth factor receptor (EGFR, Homo sapiens, UniProt P00533, L861Q); 1 µM): 86%

CCCS(=O)(=O)Nc1ccc(F)c(C(=O)c2c[nH]c3ncc(-c4ccc(Cl)cc4)cc23)c1F
inhibition (EGFR; 1 µM): < 10%

CC/C(=N\NC(=O)NCc1cccc(O)c1)c1ccc(O)c(C)c1O
inhibition (EGFR L858R; 0.1 µM): 0.5%

CS(=O)(=O)Nc1cccc(-c2csc(NC(=O)CSc3nc4nccnc4c(=O)n3CCc3ccccc3)n2)c1
inhibition (EGFR; 10 µM): -1%

CCC(=O)Nc1cc(Nc2nc(N3CCc4sccc4C3)c3cccnc3n2)c(OC)cc1N1CCN(C(C)=O)CC1
inhibition (EGFR L858R/T790M; ELISA; 0.1 µM): 10%

COc1cc(-c2cc(-c3ccc(N4CCNCC4)cc3)cnc2N)cc(OC)c1OC
inhibition (Epidermal growth factor receptor (EGFR, Homo sapiens, UniProt P00533, T790M); 0.1 µM): 2%

C=CC(=O)Nc1cc(Nc2nc(N3CCc4sccc4C3)c3cccnc3n2)c(OC)cc1N1CCC(N(C)C)CC1
inhibition (EGFR L858R/T790M; ELISA; 0.1 µM): 36%

C=CC(=O)Nc1cc(Nc2nccc(Nc3cc(Cl)c(F)cc3C(C)(C)O)n2)c(OC)cc1N1CC[C@@H](N(C)C)C1
inhibition (EGFR L858R/T790M; 1 µM): 99%

CCOc1cc(-c2nncn2C)ccc1Nc1ncc2cc(C)nc(NCC(C)(C)C)c2n1
inhibition (EGFR; FRET; 1 µM): < 15%

C=CC(=O)Nc1cc(Nc2nc(N3CCc4sccc4C3)c3cccnc3n2)c(OC)cc1N1CCSCC1
inhibition (EGFR L858R/T790M; ELISA; 0.1 µM): 23.9%

CNCc1ccc(-c2cc(-c3nc(-c4ccc(S(=O)(=O)C(C)C)cc4)cnc3N)on2)cc1
inhibition (EGFR; 2 µM): 0%

CN(C)C1CCN(CC#Cc2nn(C3CCCC3)c3nc(NCc4ccccc4)ncc23)C1 (stereo not drawn)
inhibition (EGFR; FRET; 10 µM): 17%

C=CC(=O)Nc1cc(Nc2nc(N3CCc4sccc4C3)c3sccc3n2)c(OC)cc1N1CCN(C)CC1
inhibition (EGFR L858R/T790M; ELISA; 0.1 µM): 25.6%

CNc1cccc2cc(C(=O)Nc3ccc(C(=O)O)cc3)c(=O)[nH]c12
inhibition (EGFR; 10 µM): -1.7%

C=C(Cl)C(=O)Nc1cc(Nc2nc(N3CCOCC3)c3sccc3n2)c(OC)cc1N(C)CCN(C)C
inhibition (EGFR L858R/T790M; ELISA; 0.1 µM): 57.8%

O=C(CSc1nc2nccnc2c(=O)n1CCc1ccccc1)Nc1nccs1
inhibition (EGFR; 10 µM): -2%

COc1cc2nccc(Oc3ccc(NC(=O)c4c5n(n(-c6ccc(F)cc6)c4=O)CCCC5)cc3)c2cc1OC
inhibition (EGFR; 0.1 µM): -2%

COc1cc2ncnc(Nc3ccc(Oc4ccccc4)cc3C)c2cc1OC
inhibition (EGFR L858R; 1 µM): 64%

C=C(Cl)C(=O)Nc1cc(Nc2nc(N3CCc4sccc4C3)c3sccc3n2)c(OC)cc1N(C)CCN(C)C
inhibition (EGFR L858R/T790M; ELISA; 0.1 µM): 90.3%

COCCOc1cc2ncnc(Nc3cccc(OCCn4ccnc4[N+](=O)[O-])c3)c2cc1OCCOC
inhibition (EGFR; FRET; 1 µM): 28%
